Measured values from ChEMBL document CHEMBL1148481, “Linker length modulates DNA cross-linking reactivity and cytotoxic potency of C8/C8' ether-linked C2-exo-unsaturated pyrrolo[2,1-c][1,4]benzodiazepine (PBD) dimers” (J Med Chem, 2004).

Columns and labels:
Nucleic Acid [1] = assay: Thermal stabilization of duplex form of calf thymus DNA after incubation for 4 hours; type: functional; conditions: Bos taurus
In short: (§1)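 UV melting of calf thymus DNA (100 μM phosphate, 50 μM bp) with ligand at 20 μM (ligand:DNA 1:5) in pH 7.00 buffer (10 mM sodium phosphate, 1 mM EDTA), ≤0.6% v/v MeOH with correction. Samples were preincubated at 37 °C for the stated time, heated at 1 °C/min over 45–98 °C and monitored at 260 nm. ΔTm is the midpoint shift versus free DNA, from at least three determinations.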

Nucleic Acid [2] = assay: Thermal stabilization of duplex form of calf thymus DNA after incubation for 0 hours; type: functional; conditions: Bos taurus; in short: as §1
Nucleic Acid [3] = assay: Thermal stabilization of duplex form of calf thymus DNA after incubation for 18 hours; type: functional; conditions: Bos taurus; in short: as §1
Nucleic Acid [4] = assay: Compound dose required to induce 50 percent cross linking in naked plasmid pBR322 DNA following incubation with agent for 2 hours at 37 degree C; type: functional
In short: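 Denatured at 90 °C for 2.5 min in 30% DMSO and run on 0.8% agarose, 40 V, 14–16 h. Autoradiography and laser densitometry of double- vs single-stranded bands gave dose–response curves; mean of ≥3 experiments.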

K562 [5] = assay: Dose required to induce 50 percent decrease in tail moment of the DNA of K562 cells following a 1 hour treatment; type: functional, Homo sapiens
In short: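 Alkaline Comet assay in K562 cells after 1 h drug exposure, done on ice in subdued light. Cells were irradiated (10 Gy), embedded in agarose, lysed 1 h at pH 10.5, held in alkali 45 min and electrophoresed 25 min at pH 12.5. Slides were propidium iodide stained; 25 cells per duplicate slide. Value is the dose giving 50% decrease in tail moment relative to irradiated controls.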

K562 [6] = assay: Inhibitory concentration against human K562 leukemia cells following incubation for 1 hour; type: functional, cell-based; conditions: K562, 1 h
In short: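 K562 cells in RPMI 1640 with 10% FCS and 2 mM glutamine were exposed to drug for 1 h at 37 °C in the dark, then washed. They were plated at 10⁴ cells/well (8 wells per sample) and grown 4 days. MTT was added for 5 h, formazan dissolved in DMSO, and OD read at 550 nm. IC50 is the dose reducing OD to 50% of control.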

[7] = Compound was tested for inhibition of restriction endonuclease BamH1 enzyme at a concentration of 17.5 uM;Inhibited
In short: (§2)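 BamHI protection assay: a 512-bp PvuII plasmid fragment with a single BamHI site (500 ng) was incubated with the PBD (methanol stock 10 mM) for 16 h at 37 °C. It was then digested with BamHI (10 units) for 1 h at 37 °C. Cut and uncut DNA were resolved on a 1% agarose TBE gel, stained with ethidium bromide, and the cut fraction was quantified versus dose.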

RPMI-8226 = assay: Compound was tested for 50% growth inhibition against human leukemia RPMI-8226 cell line; type: functional
KM12 = assay: Compound was tested for 50% growth inhibition against human colon cancer KM12 cell line; type: functional
A498 = assay: Compound was tested for 50% growth inhibition against human renal cancer A498 cell line; type: functional
SW-620 = assay: Compound was tested for 50% growth inhibition against human colon cancer SW 620 cell line; type: functional
SK-OV-3 = assay: Compound was tested for 50% growth inhibition against human ovarian cancer SK-OV-3 cell line; type: functional
PC-3 = assay: Compound was tested for 50% growth inhibition against human prostate cancer PC-3 cell line; type: functional
UACC-257 = assay: Compound was tested for 50% growth inhibition against human melanoma UACC-257 cell line; type: functional
COLO 205 = assay: Compound was tested for 50% growth inhibition against human colon cancer COLO 205 cell line; type: functional
ACHN = assay: Compound was tested for 50% growth inhibition against human renal cancer ACHN cell line; type: functional
SR = assay: Compound was tested for 50% growth inhibition against human leukemia SR cell line; type: functional
HOP-62 = assay: Compound was tested for 50% growth inhibition against human non-small cell lung cancer HOP-62 cell line; type: functional
786-0 = assay: Compound was tested for 50% growth inhibition against human renal cancer 786-0 cell line; type: functional
EKVX = assay: Compound was tested for 50% growth inhibition against human non-small cell lung cancer EKVX cell line; type: functional
HCC 2998 = assay: Compound was tested for 50% growth inhibition against human colon cancer HCC2998 cell line; type: functional
Hs-578T = assay: Compound was tested for 50% growth inhibition against human breast cancer HS 578T cell line; type: functional
OVCAR-8 = assay: Compound was tested for 50% growth inhibition against human ovarian cancer OVCAR-8 cell line; type: functional
SNB-19 = assay: Compound was tested for 50% growth inhibition against human CNS cancer SNB-19 cell line; type: functional
SN12C = assay: Compound was tested for 50% growth inhibition against human renal cancer […] cell line; type: functional
SF-295 = assay: Compound was tested for 50% growth inhibition against human CNS cancer SF-295 cell line; type: functional
UO-31 = assay: Compound was tested for 50% growth inhibition against human renal cancer UO-31 cell line; type: functional
OVCAR-5 = assay: Compound was tested for 50% growth inhibition against human ovarian cancer OVCAR-5 cell line; type: functional
HL-60 = assay: Compound was tested for 50% growth inhibition against human leukemia […] cell line; type: functional
NCI-H23 = assay: Compound was tested for 50% growth inhibition against human non-small cell lung cancer NCI-H23 cell line; type: functional
NCI-H322M = assay: Compound was tested for 50% growth inhibition against human non-small cell lung cancer NCI-H322M cell line; type: functional
BT-549 = assay: Compound was tested for 50% growth inhibition against human breast cancer BT-549 cell line; type: functional
[8] = Compound was tested for inhibition of restriction endonuclease BamH1 enzyme at a concentration of 10 uM;Inhibited; in short: as §2
NCI-H226 = assay: Compound was tested for 50% growth inhibition against human non-small cell lung cancer NCI-H226 cell line; type: functional
MDA-N = assay: Compound was tested for 50% growth inhibition against human breast cancer MDA-N cell line; type: functional
T47D = assay: Compound was tested for 50% growth inhibition against human breast cancer T-47D cell line; type: functional
NCI-H460 = assay: Compound was tested for 50% growth inhibition against human non-small cell lung cancer NCI-H460 cell line; type: functional
MOLT-4 = assay: Compound was tested for 50% growth inhibition against human leukemia MOLT-4 cell line; type: functional
NCI/ADR-RES = assay: Compound was tested for 50% growth inhibition against human breast cancer NCI/ADR-RES cell line; type: functional
MDA-MB-231 = assay: Compound was tested for 50% growth inhibition against human breast cancer MDA-MB-231/ATCC cell line; type: functional
SF-268 = assay: Compound was tested for 50% growth inhibition against human CNS cancer SF-268 cell line; type: functional
MCF7 = assay: Compound was tested for 50% growth inhibition against human breast cancer MCF-7 cell line; type: functional
M14 = assay: Compound was tested for 50% growth inhibition against human melanoma M14 cell line; type: functional
HCT-15 = assay: Compound was tested for 50% growth inhibition against human colon cancer HCT-15 cell line; type: functional
HOP-92 = assay: Compound was tested for 50% growth inhibition against human non-small cell lung cancer […] cell line; type: functional
SK-MEL-28 = assay: Compound was tested for 50% growth inhibition against human melanoma SK-MEL-28 cell line; type: functional
CCRF-CEM = assay: Compound was tested for 50% growth inhibition against human leukemia CCRF-CEM cell line; type: functional
SF-539 = assay: Compound was tested for 50% growth inhibition against human CNS cancer SF-539 cell line; type: functional
HT-29 = assay: Compound was tested for 50% growth inhibition against human colon cancer HT-29 cell line; type: functional
OVCAR-3 = assay: Compound was tested for 50% growth inhibition against human ovarian cancer OVCAR-3 cell line; type: functional
TK-10 = assay: Compound was tested for 50% growth inhibition against human renal cancer TK-10 cell line; type: functional
SK-MEL-5 = assay: Compound was tested for 50% growth inhibition against human melanoma SK-MEL-5 cell line; type: functional
CAKI-1 = assay: Compound was tested for 50% growth inhibition against human renal cancer CAKI-1 cell line; type: functional
HCT-116 = assay: Compound was tested for 50% growth inhibition against human colon cancer HCT116 cell line; type: functional
Malme-3M = assay: Compound was tested for 50% growth inhibition against human melanoma MALME-3M cell line; type: functional
A549 = assay: Compound was tested for 50% growth inhibition against human non-small cell lung cancer A549/ATCC cell line; type: functional
U-251 = assay: Compound was tested for 50% growth inhibition against human CNS cancer U251 cell line; type: functional
DU-145 = assay: Compound was tested for 50% growth inhibition against human prostate cancer DU-145 cell line; type: functional
LOX IMVI = assay: Compound was tested for 50% growth inhibition against human melanoma LOXIMVI cell line; type: functional
IGROV-1 = assay: Compound was tested for 50% growth inhibition against human ovarian cancer IGROVI cell line; type: functional
[9] = Compound was tested for percentage inhibition of restriction endonuclease BamH1 enzyme at a concentration of 25 uM;Inhibited
[10] = Compound was tested for inhibition of restriction endonuclease BamH1 enzyme at a concentration of 25 uM;Inhibited; in short: as §2

`C/C=C1\C[C@H]2C=Nc3cc(O)c(OC)cc3C(=O)N2C1` gave a ΔTm (Nucleic Acid [1]) of 2.4 °C, a ΔTm (Nucleic Acid [2]) of 1 °C and a ΔTm (Nucleic Acid [3]) of 2.6 °C.
Work on `C=C1C[C@H]2C=Nc3cc(OCCCOc4cc5c(cc4OC)C(=O)N4CC(=C)C[C@H]4C=N5)c(OC)cc3C(=O)N2C1` [SJG-136] yielded a C50 (Nucleic Acid [4]) of 0.045 µM, a ΔTm (Nucleic Acid [1]) of 31.9 °C and a C50 (K562 [5]) of 0.03 µM. The IC50 (K562 [6]) was 43 nM, the ΔTm (Nucleic Acid [2]) was 25.7 °C and the Activity [7] was “Inhibited”. For the same compound, the ΔTm (Nucleic Acid [3]) was 33.6 °C.
With `COc1cc2c(cc1OCCCCCOc1cc3c(cc1OC)C(=O)N1CCC[C@H]1C=N3)N=C[C@@H]1CCCN1C2=O` the C50 (Nucleic Acid [4]) was 0.07 µM, the ΔTm (Nucleic Acid [1]) was 5.9 °C and the IC50 (K562 [6]) was 500 nM. It also gave a ΔTm (Nucleic Acid [2]) of 3.3 °C and a ΔTm (Nucleic Acid [3]) of 9.4 °C.
`C=C1C[C@H]2C=Nc3cc(OCCCCCOc4cc5c(cc4OC)C(=O)N4CC(=C)C[C@H]4C=N5)c(OC)cc3C(=O)N2C1` gave a GI50 (RPMI-8226) of 0.186 nM, a GI50 (KM12) of 0.245 nM and a GI50 (A498) of 0.224 nM. For the same compound, the GI50 (SW-620) was 0.288 nM, the GI50 (SK-OV-3) was 0.162 nM and the GI50 (PC-3) was 0.617 nM. For the same compound, the C50 (Nucleic Acid [4]) was 0.004 µM, the GI50 (UACC-257) was 0.525 nM and the GI50 (COLO 205) was 0.166 nM. The GI50 (ACHN) was 0.0251 nM, the GI50 (SR) was < 0.001 nM and the GI50 (HOP-62) was 0.117 nM. The GI50 (786-0) was 0.0977 nM, the GI50 (EKVX) was 1.58 nM and the GI50 (HCC 2998) was 0.186 nM. It also gave a GI50 (Hs-578T) of 0.302 nM, a GI50 (OVCAR-8) of 0.195 nM and a GI50 (SNB-19) of 0.105 nM. For the same compound, the GI50 (SN12C) was 0.0269 nM, the ΔTm (Nucleic Acid [1]) was 25.5 °C and the GI50 (SF-295) was 0.038 nM. It also gave a GI50 (UO-31) of 0.251 nM, a GI50 (OVCAR-5) of 0.309 nM and a GI50 (HL-60) of 0.0148 nM. It also gave a GI50 (NCI-H23) of 0.0832 nM, a GI50 (NCI-H322M) of 0.468 nM and a GI50 (BT-549) of 0.162 nM. For the same compound, the C50 (K562 [5]) was 0.009 µM, the Activity [8] was “Inhibited” and the GI50 (NCI-H226) was 0.162 nM. It also gave a GI50 (MDA-N) of 0.209 nM, a GI50 (T47D) of 0.0199 nM and a GI50 (NCI-H460) of 0.0955 nM. For the same compound, the GI50 (MOLT-4) was 0.012 nM, the GI50 (NCI/ADR-RES) was 7.94 nM and the GI50 (MDA-MB-231) was 0.371 nM. The GI50 (SF-268) was 0.0501 nM, the GI50 (MCF7) was 0.0933 nM and the GI50 (M14) was 0.141 nM. For the same compound, the GI50 (HCT-15) was 1.74 nM, the GI50 (HOP-92) was 0.112 nM and the IC50 (K562 [6]) was < 1 nM. The ΔTm (Nucleic Acid [2]) was 24.9 °C, the GI50 (SK-MEL-28) was 0.219 nM and the GI50 (CCRF-CEM) was 0.00646 nM. It also gave a GI50 (SF-539) of 0.0363 nM, a GI50 (HT-29) of 0.224 nM and a GI50 (OVCAR-3) of 0.2 nM. It also gave a GI50 (TK-10) of 0.295 nM, a GI50 (SK-MEL-5) of 0.245 nM and a GI50 (CAKI-1) of 0.178 nM. The GI50 (HCT-116) was 0.174 nM, the GI50 (Malme-3M) was 0.162 nM and the GI50 (A549) was 0.123 nM. The GI50 (U-251) was 0.0427 nM, the GI50 (DU-145) was 0.049 nM and the GI50 (LOX IMVI) was 0.0549 nM. For the same compound, the ΔTm (Nucleic Acid [3]) was 25.8 °C and the GI50 (IGROV-1) was 0.0049 nM.
Compound `Cc1ccc2c(c1O)NC(O)C1CC(/C=C/C(N)=O)=CN1C2=O` (stereo unspecified) has an inhibition [9] of 12%.
In the case of `COc1cc2c(cc1OCCCOc1cc3c(cc1OC)C(=O)N1CCC[C@H]1C=N3)N=C[C@@H]1CCCN1C2=O` [DSB-120], the C50 (Nucleic Acid [4]) is reported as 0.055 µM, the ΔTm (Nucleic Acid [1]) is reported as 13.1 °C and the Activity [10] is reported as “Inhibited”. For the same compound, the IC50 (K562 [6]) was 200 nM, the ΔTm (Nucleic Acid [2]) was 10.2 °C and the ΔTm (Nucleic Acid [3]) was 15.1 °C.
